pEC50: −log10 of the molar value. Calls of active or inactive are those of the source. No cut-off for these calls is given here.
Assays:
Hepatitis C virus [1] = experiment: Antiviral activity against HCV genotype 1b NK/R2AN infected in human Huh7.5.1 cells assessed as reduction in virus replication in presence of 123 nM NS5B polymerase inhibitor sofosbuvir by luciferase reporter gene assay; format: functional, organism-based; details: Hepacivirus hominis; subtype 1b NK/R2AN; Huh-7
Hepatitis C virus [2] = experiment: Antiviral activity against HCV genotype 1b NK/R2AN infected in human Huh7.5.1 cells assessed as reduction in virus replication by luciferase reporter gene assay; format: functional, organism-based, Hepacivirus hominis, subtype 1b NK/R2AN, Huh-7
Hepatitis C virus [3] = experiment: Antiviral activity against HCV genotype 2a JFH5a infected in human Huh7.5.1 cells transfected with JFH5a-Rluc-ad34 assessed as reduction in virus proliferation by luciferase reporter gene assay; format: functional, cell-based, Hepacivirus hominis, Huh-7
[4] = Cytotoxicity against human Huh7.5.1 cells; format: cell-based, Huh-7
[5] = Stability in rat plasma assessed as compound remaining t 100 uM after 0.5 hrs by LC-MS/MS method; format: ADME, cell-free; details: read-out: Stability
Method in brief: (§1)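 Rat plasma pre-warmed 5 min at 37 °C, mixed with test compound from 100 µM stock (3 into 297 parts), incubated at 37 °C; sampled at 0, 15, 30, 60, 120 min, acetonitrile-precipitated, centrifuged 10 min, supernatant analysed by LC-MS/MS.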

Cytochrome P450 3A4 = Cytochrome P450 3A4 (Homo sapiens, UniProt P08684); experiment: Inhibition of human CYP3A4 by luminometry; format: ADME
Cytochrome P450 3A4, sequence (P08684 whole entry): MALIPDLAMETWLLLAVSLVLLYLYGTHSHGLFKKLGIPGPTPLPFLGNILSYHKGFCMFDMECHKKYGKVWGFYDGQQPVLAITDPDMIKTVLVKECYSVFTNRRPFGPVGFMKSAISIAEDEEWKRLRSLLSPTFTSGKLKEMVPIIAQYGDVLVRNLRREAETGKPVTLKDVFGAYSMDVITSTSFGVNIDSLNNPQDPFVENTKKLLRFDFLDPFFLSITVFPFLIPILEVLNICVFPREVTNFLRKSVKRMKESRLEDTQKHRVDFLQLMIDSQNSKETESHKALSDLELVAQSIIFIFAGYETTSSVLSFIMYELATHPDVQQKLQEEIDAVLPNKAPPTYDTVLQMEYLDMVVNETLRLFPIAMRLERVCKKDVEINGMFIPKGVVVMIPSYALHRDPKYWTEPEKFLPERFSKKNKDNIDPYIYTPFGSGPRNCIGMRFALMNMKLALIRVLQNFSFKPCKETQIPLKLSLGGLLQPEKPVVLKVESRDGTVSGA
Method in brief: (§2)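 Human CYP1A2, 2C9, 2C19, 2D6 and 3A4 inhibition by P450-Glo luminescent assay per kit protocol; compounds at 100, 50, 10, 5, 1, 0.1 and 0.01 µM; luminometer read-out.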

[6] = Oral bioavailability in Sprague-Dawley rat at 10 mg/kg by LC/MS/MS method; format: ADME, organism-based; details: in vivo
Method in brief: (§3)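 Sprague-Dawley rats, 2 male and 1 female per compound per route, parallel design. Vehicle 5% DMSO, 10% solutol, 85% HPBCD; IV 5 mg/kg bolus via tail vein, oral 10 mg/kg. Blood into K2-EDTA tubes at several time points, centrifuged, plasma analysed by LC/MS/MS; non-compartmental analysis.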

Cytochrome P450 2D6 = Cytochrome P450 2D6 (Homo sapiens, UniProt P10635); experiment: Inhibition of human CYP2D6 by luminometry; format: ADME; method in brief: as §2
Cytochrome P450 2D6, sequence (P10635 whole entry): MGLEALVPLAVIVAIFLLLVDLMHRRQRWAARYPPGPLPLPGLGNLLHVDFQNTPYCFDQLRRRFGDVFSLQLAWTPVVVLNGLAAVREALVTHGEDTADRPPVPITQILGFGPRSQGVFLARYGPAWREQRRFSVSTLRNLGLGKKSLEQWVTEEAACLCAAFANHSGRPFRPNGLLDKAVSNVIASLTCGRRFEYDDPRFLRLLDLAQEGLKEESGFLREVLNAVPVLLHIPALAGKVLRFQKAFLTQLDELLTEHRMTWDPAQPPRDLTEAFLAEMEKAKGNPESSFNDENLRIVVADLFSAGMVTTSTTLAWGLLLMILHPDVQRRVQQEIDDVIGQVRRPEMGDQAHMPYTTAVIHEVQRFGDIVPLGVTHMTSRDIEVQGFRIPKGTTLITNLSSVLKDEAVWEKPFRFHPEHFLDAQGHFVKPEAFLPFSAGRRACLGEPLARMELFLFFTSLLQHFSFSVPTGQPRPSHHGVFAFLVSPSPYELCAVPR

[7] = Half life in Sprague-Dawley rat at 10 mg/kg, po by LC/MS/MS method; format: ADME, organism-based; details: in vivo; method in brief: as §3
[8] = Stability in human liver microsomes assessed as compound remaining at 1 uM after 0.5 hrs by LC-MS/MS method; format: ADME; details: read-out: Stability
Method in brief: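 Pooled human liver microsomal fraction with β-NADPH, compound at 1 µM, incubated over 30 min; remaining compound in supernatant quantified by LC-MS/MS.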

Cytochrome P450 2C9 = Cytochrome P450 2C9 (Homo sapiens, UniProt P11712); experiment: Inhibition of human CYP2C9 by luminometry; format: ADME; method in brief: as §2
Cytochrome P450 2C9, sequence (P11712 whole entry): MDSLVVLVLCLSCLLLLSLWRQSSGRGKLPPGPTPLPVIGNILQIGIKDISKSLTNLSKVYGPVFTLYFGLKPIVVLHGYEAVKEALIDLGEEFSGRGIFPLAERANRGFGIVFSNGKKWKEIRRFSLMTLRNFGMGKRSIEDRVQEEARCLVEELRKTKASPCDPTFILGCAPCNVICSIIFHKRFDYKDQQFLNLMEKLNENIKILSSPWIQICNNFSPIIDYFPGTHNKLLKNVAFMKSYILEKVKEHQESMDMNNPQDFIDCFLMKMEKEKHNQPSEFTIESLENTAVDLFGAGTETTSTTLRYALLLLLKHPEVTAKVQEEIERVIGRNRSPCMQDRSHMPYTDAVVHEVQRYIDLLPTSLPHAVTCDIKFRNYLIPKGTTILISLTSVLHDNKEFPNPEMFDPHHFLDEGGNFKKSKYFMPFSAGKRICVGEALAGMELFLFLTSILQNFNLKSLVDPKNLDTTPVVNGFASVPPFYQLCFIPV

[9] = Half life in Sprague-Dawley rat at 5 mg/kg, iv by LC/MS/MS method; format: ADME, organism-based; details: in vivo; method in brief: as §3
Cytochrome P450 1A2 = molecular target: T1, Cytochrome P450 1A2 (Homo sapiens, UniProt P05177); experiment: Inhibition of human CYP1A2 by luminometry; format: ADME; method in brief: as §2
T1 sequence (P05177 whole entry): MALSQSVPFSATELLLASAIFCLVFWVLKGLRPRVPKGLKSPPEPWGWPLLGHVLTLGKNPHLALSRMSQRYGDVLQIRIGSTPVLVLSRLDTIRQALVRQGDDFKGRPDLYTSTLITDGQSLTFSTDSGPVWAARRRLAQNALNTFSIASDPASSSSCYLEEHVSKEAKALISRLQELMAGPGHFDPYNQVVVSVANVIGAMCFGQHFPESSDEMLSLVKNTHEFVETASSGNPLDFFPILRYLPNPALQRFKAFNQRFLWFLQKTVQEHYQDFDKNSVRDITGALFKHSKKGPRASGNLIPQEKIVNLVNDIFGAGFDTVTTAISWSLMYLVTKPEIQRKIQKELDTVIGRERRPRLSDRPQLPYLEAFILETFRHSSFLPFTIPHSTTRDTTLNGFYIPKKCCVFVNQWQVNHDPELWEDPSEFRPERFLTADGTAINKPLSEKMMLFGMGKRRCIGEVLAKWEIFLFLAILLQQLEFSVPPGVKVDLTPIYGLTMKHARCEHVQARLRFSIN

hERG (KCNH2) = hERG (KCNH2) (Homo sapiens, UniProt Q12809); experiment: Inhibition of human ERG at 10 uM by fluorescence polarization assay based ligand binding assay
hERG (KCNH2), sequence (Q12809 whole entry): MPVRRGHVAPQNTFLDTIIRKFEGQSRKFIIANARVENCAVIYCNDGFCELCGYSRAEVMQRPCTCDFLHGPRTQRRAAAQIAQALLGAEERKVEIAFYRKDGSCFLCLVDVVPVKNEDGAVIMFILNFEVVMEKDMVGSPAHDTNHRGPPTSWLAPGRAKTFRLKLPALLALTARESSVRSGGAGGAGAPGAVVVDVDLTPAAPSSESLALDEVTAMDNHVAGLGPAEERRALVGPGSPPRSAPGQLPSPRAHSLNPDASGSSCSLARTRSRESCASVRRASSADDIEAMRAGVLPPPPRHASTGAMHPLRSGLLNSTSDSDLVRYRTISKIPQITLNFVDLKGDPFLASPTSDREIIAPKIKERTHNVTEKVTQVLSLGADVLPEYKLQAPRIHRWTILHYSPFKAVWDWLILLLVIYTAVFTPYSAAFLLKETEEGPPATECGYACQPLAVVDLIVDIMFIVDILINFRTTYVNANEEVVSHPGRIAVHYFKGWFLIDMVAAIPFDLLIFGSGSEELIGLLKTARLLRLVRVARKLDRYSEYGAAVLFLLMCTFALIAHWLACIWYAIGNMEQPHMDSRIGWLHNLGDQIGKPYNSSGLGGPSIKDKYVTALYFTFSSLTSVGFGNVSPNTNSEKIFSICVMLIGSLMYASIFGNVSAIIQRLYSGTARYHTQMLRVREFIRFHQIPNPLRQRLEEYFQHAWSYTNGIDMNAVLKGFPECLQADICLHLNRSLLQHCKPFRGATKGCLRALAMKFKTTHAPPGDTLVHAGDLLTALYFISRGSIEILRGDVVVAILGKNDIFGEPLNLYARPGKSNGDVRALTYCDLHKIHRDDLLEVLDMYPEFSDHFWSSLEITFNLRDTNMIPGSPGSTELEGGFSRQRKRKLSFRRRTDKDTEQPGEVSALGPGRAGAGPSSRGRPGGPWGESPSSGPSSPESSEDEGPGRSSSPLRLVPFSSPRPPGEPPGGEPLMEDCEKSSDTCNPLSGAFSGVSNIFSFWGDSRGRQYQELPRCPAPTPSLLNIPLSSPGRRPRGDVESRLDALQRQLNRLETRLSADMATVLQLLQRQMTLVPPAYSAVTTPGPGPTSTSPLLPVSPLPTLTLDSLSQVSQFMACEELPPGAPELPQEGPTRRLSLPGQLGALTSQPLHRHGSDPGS

[10] = Stability in rat plasma assessed as compound remaining at 100 uM after 2 hrs by LC-MS/MS method; format: ADME, cell-free; details: read-out: Stability; method in brief: as §1
Cytochrome P450 2C19 = Cytochrome P450 2C19 (Homo sapiens, UniProt P33261); experiment: Inhibition of human CYP2C19 by luminometry; format: ADME; method in brief: as §2
Cytochrome P450 2C19, sequence (P33261 whole entry): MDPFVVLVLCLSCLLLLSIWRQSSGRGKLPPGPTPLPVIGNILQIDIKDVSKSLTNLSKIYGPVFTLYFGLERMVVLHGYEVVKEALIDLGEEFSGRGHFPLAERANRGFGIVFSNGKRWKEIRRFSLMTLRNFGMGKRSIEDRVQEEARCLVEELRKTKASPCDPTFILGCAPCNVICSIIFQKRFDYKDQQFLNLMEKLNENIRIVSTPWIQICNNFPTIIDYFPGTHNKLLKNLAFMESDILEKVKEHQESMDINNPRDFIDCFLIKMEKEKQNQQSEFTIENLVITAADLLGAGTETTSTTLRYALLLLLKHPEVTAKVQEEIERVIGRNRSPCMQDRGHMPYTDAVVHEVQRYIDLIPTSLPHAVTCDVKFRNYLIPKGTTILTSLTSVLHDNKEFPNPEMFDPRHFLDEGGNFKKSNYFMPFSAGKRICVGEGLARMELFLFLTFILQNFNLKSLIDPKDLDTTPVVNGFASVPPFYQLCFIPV

[11] = Stability in rat plasma assessed as compound remaining at 100 uM after 1 hr by LC-MS/MS method; format: ADME, cell-free; details: read-out: Stability; method in brief: as §1
Salmonella typhimurium = experiment: Genotoxicity in Salmonella typhimurium TA98 assessed as induction of revertant colonies at 1 ug/plate in absence of S9 mix by Ames test relative untreated control; format: toxicity, organism-based; details: salmonella enterica subsp. enterica serovar typhimurium
Hepatitis C virus [12] = experiment: Antiviral activity against HCV genotype 1b NK/R2AN infected in human Huh7.5.1 cells expressing NS5A L31V mutant assessed as reduction in virus replication at 100 pM to 1 uM by luciferase reporter gene assay; format: functional, organism-based; details: Hepacivirus hominis, subtype 1b NK/R2AN, Huh-7
Method in brief: (§4)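 Daclatasvir-resistant NS5A mutant RNAs were transcribed in vitro and electroporated into Huh7.5.1 cells grown in 12-well plates. At 4 h post-transfection, medium was replaced with DMEM containing serially diluted compounds. Cells were harvested 3 days later and Renilla luciferase activity was measured and normalized to mock-treated cells.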

Hepatitis C virus [13] = experiment: Antiviral activity against HCV genotype 1b NK/R2AN infected in human Huh7.5.1 cells expressing NS5A Y93H mutant assessed as reduction in virus replication at 100 pM to 1 uM by luciferase reporter gene assay; format: functional, organism-based; details: Hepacivirus hominis, subtype 1b NK/R2AN, Huh-7; method in brief: as §4
[14] = Hepatitis C virus, subtype 1b NK/R2AN, Huh-7
[15] = Hepatitis C virus, genotype 2a JFH5a, Huh-7

Row | SMILES | pEC50 (Hepatitis C virus [2]; [14]) | pEC50 (Hepatitis C virus [3]; [15]) | CC50 [4] | remaining at 0.5 h, 100 µM [5] | pEC50 (Cytochrome P450 3A4) | bioavailability [6] | pEC50 (Cytochrome P450 2D6) | half-life [7] | remaining at 0.5 h, 1 µM [8] | pEC50 (Cytochrome P450 2C9) | half-life [9] | pEC50 (Cytochrome P450 1A2) | inhibition at 10 µM (hERG (KCNH2)) | remaining at 2 h, 100 µM [10] | pEC50 (Cytochrome P450 2C19) | remaining at 1 h, 100 µM [11] | other results
1 | COC(=O)N[C@@H](C(=O)N1CCC[C@H]1C(=O)Nc1ccc(-c2ccc(NC(=O)[C@@H]3CCCN3C(=O)[C@H](NC(=O)OC)c3ccccc3)cc2C(F)(F)F)c(C(F)(F)F)c1)c1ccccc1 (stereo in doubt; form 1) [listing 1 of 2 here] |  |  |  |  |  |  |  |  |  |  |  |  |  |  |  |  | Activity (Hepatitis C virus [1]): Active
2 | COC(=O)N[C@@H](C(=O)N1CCC[C@@]1(C)C(=O)Nc1ccc(-c2ccc(NC(=O)[C@]3(C)CCCN3C(=O)[C@H](NC(=O)OC)c3ccccc3)cc2)cc1)c1ccccc1 | 8.66 | 8.48 | > 25000 nM |  |  |  |  |  |  |  |  |  |  |  |  |  | 
3 | COC(=O)N[C@@H](C(=O)N1CCC[C@H]1C(=O)Nc1ccc(-c2ccc(NC(=O)[C@@H]3CCCN3C(=O)[C@H](NC(=O)OC)c3ccccc3)cc2Cl)c(Cl)c1)c1ccccc1 | 11.15 | 11.00 | > 25000 nM | 72% | 5.40 | 4.99% | 4.39 | 6.37 h | 96% | 6.94 | 1.55 h | 4.62 | 5.8% | 70% | 5.98 | 75% | 
4 | COC(=O)N[C@@H](C(=O)N1CCC[C@H]1C(=O)Nc1ccc(-c2ccc(NC(=O)[C@@H]3CCCN3C(=O)[C@H](NC(=O)OC)c3ccccc3)cc2C)c(C)c1)c1ccccc1 | 10.46 | 9.49 | > 25000 nM |  |  |  |  |  |  |  |  |  |  |  |  |  | 
5 | O=[N+]([O-])c1ccc2c(c1)Cc1ccccc1-2 [2-NITROFLUORENE] |  |  |  |  |  |  |  |  |  |  |  |  |  |  |  |  | fold change (FC) (Salmonella typhimurium): 10.2
6 | COC(=O)N[C@@H](C(=O)N1CCC[C@H]1C(=O)Nc1ccc(-c2ccc(NC(=O)[C@@H]3CCCN3C(=O)[C@H](NC(=O)OC)c3ccccc3)cc2C(F)(F)F)c(C(F)(F)F)c1)c1ccccc1 (stereo in doubt; form 3) |  |  |  |  |  |  |  |  |  |  |  |  |  |  |  |  | pEC50 (Hepatitis C virus [2]; huh-7): 8.62; pEC50 (Hepatitis C virus [3]; huh-7): 7.61
7 | COC(=O)N[C@@H](C(=O)N1CCC[C@H]1C(=O)Nc1ccc(-c2ccc(NC(=O)[C@@H]3CCCN3C(=O)[C@H](NC(=O)OC)c3ccccc3)cc2F)c(F)c1)c1ccccc1 | 11.30 | 9.80 | > 25000 nM | 65% | 5.61 | 3.12% | 5.31 | 2.34 h | 97% | 7.06 | 0.88 h | < 4.00 | < 1% | 63% | 6.14 | 61% | 
8 | COC(=O)N[C@@H](C(=O)N1CCC[C@H]1C(=O)Nc1ccc(-c2ccc(NC(=O)[C@@H]3CCCN3C(=O)[C@H](NC(=O)OC)c3ccccc3)cc2C(F)(F)F)c(C(F)(F)F)c1)c1ccccc1 (stereo in doubt; form 1) [listing 2 of 2 here] |  |  |  | 93% | 5.33 | 11.7% | < 4.00 | 3.8 h | 79% | 6.18 | 2.9 h | 4.10 | 7.98% | 99% | 5.33 | 99% | pEC50 (Hepatitis C virus [2]; huh-7): 11.60; pEC50 (Hepatitis C virus [3]; huh-7): 10.60
9 | COC(=O)N[C@H](C(=O)N1CCC[C@H]1c1ncc(-c2ccc(-c3ccc(-c4cnc([C@@H]5CCCN5C(=O)[C@@H](NC(=O)OC)C(C)C)[nH]4)cc3)cc2)[nH]1)C(C)C |  |  |  |  |  |  |  |  |  |  |  |  |  |  |  |  | inhibition (Hepatitis C virus [12]): Active; inhibition (Hepatitis C virus [13]): Active
10 | COC(=O)N[C@@H](C(=O)N1CCC[C@H]1C(=O)Nc1ccc2c(c1)C(=O)c1cc(NC(=O)[C@@H]3CCCN3C(=O)[C@H](NC(=O)OC)c3ccccc3)ccc1-2)c1ccccc1 | 11.40 | 8.37 | > 25000 nM |  |  |  |  |  |  |  |  |  |  |  |  |  | 
